Test results from ChEMBL document CHEMBL1152560, “Substituted 2-arylbenzothiazoles as kinase inhibitors: hit-to-lead optimization” (Bioorg Med Chem, 2009).

Columns and labels:
[1] = test system: Fibroblast growth factor receptor 1 (Homo sapiens), P11362 [V561M]; test: Residual activity of FGFR1 V561M mutant at 1 uM by microplate scintillation counting
[2] = molecular target: Fibroblast growth factor receptor 2 (Homo sapiens) (UniProt P21802); test: Residual activity of FGFR2 at 1 uM by microplate scintillation counting
[3] = molecular target: Receptor-type tyrosine-protein kinase FLT3 (Homo sapiens) (UniProt P36888); test: Residual activity of wild type FLT3 at 1 uM by microplate scintillation counting
[4] = molecular target: Receptor tyrosine-protein kinase erbB-2 (Homo sapiens, UniProt P04626); test: Residual activity of ERBB2 at 10 uM by microplate scintillation counting
[5] = molecular target: Fibroblast growth factor receptor 4 (Homo sapiens) (UniProt P22455); test: Residual activity of FGFR4 at 0.1 uM by microplate scintillation counting
[6] = molecular target: T1, Tyrosine-protein kinase ITK/TSK (Homo sapiens) (UniProt Q08881); test: Residual activity of ITK at 1 uM by microplate scintillation counting
T1 sequence (whole entry): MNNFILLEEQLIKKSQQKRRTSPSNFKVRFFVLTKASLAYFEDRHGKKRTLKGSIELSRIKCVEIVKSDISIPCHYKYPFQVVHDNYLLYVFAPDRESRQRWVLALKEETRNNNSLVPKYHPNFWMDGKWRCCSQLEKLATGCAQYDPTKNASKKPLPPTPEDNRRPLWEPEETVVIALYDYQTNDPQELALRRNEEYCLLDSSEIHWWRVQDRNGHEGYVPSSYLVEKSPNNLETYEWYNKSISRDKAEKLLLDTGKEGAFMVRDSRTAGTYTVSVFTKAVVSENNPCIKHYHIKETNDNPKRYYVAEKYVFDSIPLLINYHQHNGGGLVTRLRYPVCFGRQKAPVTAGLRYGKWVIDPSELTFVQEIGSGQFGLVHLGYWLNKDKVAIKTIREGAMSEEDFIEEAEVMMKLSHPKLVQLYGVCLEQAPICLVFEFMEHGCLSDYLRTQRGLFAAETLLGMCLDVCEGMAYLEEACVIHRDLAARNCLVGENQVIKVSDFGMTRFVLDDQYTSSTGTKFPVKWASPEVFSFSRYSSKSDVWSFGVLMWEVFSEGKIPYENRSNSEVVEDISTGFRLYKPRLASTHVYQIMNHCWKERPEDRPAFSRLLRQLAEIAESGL

[7] = molecular target: Mitogen-activated protein kinase 9 (Homo sapiens) (UniProt P45984); test: Residual activity of JNK2 at 1 uM by microplate scintillation counting
[8] = molecular target: T2, Tyrosine-protein kinase Mer (Homo sapiens) (UniProt Q12866); test: Residual activity of MERTK at 1 uM by microplate scintillation counting
T2 sequence (whole entry): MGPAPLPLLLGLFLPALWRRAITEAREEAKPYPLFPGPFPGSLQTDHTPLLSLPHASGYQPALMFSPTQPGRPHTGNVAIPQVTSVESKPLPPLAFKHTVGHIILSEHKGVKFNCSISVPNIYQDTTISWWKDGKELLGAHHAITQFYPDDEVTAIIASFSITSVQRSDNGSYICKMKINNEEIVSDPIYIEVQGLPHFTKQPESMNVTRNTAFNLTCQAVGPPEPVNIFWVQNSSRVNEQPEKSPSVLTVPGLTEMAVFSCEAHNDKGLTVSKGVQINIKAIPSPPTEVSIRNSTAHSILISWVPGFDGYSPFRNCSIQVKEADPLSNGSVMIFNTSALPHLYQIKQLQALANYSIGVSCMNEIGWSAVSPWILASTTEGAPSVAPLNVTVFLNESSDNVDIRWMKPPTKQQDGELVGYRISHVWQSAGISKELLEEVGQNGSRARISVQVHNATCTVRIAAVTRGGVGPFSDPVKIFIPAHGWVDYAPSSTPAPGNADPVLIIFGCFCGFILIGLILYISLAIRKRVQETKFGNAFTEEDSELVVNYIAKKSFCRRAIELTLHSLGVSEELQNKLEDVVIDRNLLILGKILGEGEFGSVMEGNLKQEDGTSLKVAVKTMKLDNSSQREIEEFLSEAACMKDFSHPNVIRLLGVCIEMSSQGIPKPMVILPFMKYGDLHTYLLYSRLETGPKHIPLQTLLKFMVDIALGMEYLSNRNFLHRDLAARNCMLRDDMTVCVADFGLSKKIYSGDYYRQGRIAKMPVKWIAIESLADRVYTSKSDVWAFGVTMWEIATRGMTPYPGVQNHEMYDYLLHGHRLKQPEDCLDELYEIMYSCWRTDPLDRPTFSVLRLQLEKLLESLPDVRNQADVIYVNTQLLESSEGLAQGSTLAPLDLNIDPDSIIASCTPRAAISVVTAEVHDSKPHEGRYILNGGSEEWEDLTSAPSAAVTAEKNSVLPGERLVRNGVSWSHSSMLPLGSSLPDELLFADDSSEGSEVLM

[9] = molecular target: Serine/threonine-protein kinase PAK 6 (Homo sapiens) (UniProt Q9NQU5); test: Residual activity of PAK6 at 1 uM by microplate scintillation counting
[10] = molecular target: Serine/threonine-protein kinase N1 (Homo sapiens) (UniProt Q16512); test: Residual activity of PRK1 at 1 uM by microplate scintillation counting
Serine/threonine-protein kinase N1 (Homo sapiens), sequence (Q16512 2-942 limits assumed): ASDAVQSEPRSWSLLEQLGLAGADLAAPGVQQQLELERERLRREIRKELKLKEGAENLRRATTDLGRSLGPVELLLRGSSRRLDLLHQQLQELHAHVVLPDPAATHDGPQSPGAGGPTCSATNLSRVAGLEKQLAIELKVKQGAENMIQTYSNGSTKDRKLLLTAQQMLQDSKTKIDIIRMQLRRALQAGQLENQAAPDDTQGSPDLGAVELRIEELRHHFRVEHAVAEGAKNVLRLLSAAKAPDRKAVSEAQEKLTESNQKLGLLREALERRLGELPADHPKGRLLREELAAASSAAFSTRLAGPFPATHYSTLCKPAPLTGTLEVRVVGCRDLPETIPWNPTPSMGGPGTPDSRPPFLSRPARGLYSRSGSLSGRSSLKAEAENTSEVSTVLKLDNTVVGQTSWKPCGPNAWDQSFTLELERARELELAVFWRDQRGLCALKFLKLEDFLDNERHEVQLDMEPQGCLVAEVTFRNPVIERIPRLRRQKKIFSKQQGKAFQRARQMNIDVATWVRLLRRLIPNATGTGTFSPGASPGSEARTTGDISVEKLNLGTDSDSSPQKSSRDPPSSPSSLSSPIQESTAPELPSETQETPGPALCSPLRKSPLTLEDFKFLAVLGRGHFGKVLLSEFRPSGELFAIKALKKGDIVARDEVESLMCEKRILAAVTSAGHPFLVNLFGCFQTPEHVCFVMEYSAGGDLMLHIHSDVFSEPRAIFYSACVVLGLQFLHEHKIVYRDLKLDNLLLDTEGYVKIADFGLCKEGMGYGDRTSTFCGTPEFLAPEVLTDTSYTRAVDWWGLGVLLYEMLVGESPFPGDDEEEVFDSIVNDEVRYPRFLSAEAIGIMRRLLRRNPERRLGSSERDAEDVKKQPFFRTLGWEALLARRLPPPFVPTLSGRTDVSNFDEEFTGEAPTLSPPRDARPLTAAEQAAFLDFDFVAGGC

[11] = molecular target: Serine/threonine-protein kinase 16 (Homo sapiens) (UniProt O75716); test: Residual activity of TSF1 at 1 uM by microplate scintillation counting
Serine/threonine-protein kinase 16 (Homo sapiens), sequence (O75716 whole entry): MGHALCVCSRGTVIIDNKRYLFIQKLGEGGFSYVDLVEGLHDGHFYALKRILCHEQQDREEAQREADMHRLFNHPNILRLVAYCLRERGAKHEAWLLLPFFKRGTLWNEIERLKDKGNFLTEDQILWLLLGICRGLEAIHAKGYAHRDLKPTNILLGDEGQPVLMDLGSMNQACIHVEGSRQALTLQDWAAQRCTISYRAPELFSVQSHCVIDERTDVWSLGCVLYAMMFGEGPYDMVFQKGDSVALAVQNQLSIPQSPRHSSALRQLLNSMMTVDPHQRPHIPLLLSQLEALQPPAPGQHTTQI

[12] = molecular target: Receptor-type tyrosine-protein kinase FLT3 (Homo sapiens) (UniProt P36888); test: Residual activity of wild type FLT3 at 10 uM by microplate scintillation counting
[13] = molecular target: Wee1-like protein kinase (Homo sapiens) (UniProt P30291); test: Residual activity of WEE1 at 0.1 uM by microplate scintillation counting
Wee1-like protein kinase (Homo sapiens), sequence (P30291 whole entry, looked up): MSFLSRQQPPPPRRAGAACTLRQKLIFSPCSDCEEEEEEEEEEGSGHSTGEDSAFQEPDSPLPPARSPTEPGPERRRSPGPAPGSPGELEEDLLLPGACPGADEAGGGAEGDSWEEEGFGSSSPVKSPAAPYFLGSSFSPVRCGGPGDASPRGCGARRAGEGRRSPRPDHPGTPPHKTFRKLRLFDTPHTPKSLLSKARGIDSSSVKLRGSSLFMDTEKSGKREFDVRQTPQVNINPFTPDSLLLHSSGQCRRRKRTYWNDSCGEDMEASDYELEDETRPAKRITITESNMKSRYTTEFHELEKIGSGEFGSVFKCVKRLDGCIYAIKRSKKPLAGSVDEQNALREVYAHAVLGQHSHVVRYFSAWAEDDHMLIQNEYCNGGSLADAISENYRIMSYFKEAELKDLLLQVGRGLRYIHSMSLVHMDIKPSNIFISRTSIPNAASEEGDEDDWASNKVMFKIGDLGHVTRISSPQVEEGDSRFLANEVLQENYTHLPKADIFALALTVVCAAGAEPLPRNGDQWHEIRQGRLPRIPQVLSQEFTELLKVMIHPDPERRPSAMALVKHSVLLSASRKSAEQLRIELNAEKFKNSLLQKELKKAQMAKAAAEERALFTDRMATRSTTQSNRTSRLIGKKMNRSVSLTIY

[14] = molecular target: Calcium/calmodulin-dependent protein kinase kinase 2 (Homo sapiens) (UniProt Q96RR4); test: Residual activity of CAMKK2 at 10 uM by microplate scintillation counting
[15] = molecular target: Serine/threonine-protein kinase PAK 1 (Homo sapiens) (UniProt Q13153); test: Residual activity of PAK1 at 10 uM by microplate scintillation counting
Serine/threonine-protein kinase PAK 1 (Homo sapiens), sequence (Q13153 whole entry): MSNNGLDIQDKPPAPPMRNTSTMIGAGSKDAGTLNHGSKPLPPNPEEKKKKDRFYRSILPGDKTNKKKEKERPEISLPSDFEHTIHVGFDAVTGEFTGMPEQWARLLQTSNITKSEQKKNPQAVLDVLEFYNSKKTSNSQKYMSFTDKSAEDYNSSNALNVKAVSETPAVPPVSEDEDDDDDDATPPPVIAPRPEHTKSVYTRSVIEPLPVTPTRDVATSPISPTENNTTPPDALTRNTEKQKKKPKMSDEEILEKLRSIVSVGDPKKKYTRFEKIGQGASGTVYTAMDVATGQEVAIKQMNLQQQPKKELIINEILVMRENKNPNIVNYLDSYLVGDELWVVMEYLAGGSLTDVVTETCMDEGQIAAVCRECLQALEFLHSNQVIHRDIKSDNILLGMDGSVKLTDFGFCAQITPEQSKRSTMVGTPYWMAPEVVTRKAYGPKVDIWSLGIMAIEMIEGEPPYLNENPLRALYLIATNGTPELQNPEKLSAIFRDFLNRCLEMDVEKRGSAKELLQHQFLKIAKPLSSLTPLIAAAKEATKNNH

[16] = molecular target: Serine/threonine-protein kinase MRCK beta (Homo sapiens) (UniProt Q9Y5S2); test: Residual activity of CDC42BPB at 1 uM by microplate scintillation counting
[17] = molecular target: Activin receptor type-1-like (Homo sapiens) (UniProt P37023); test: Residual activity of ACV-RL1 at 0.1 uM by microplate scintillation counting
[18] = molecular target: Serine/threonine-protein kinase 16 (Homo sapiens) (UniProt O75716); test: Residual activity of TSF1 at 0.1 uM by microplate scintillation counting
[19] = molecular target: Vascular endothelial growth factor receptor 1 (Homo sapiens) (UniProt P17948); test: Residual activity of VEGFR1 at 10 uM by microplate scintillation counting
Vascular endothelial growth factor receptor 1 (Homo sapiens), sequence (P17948 whole entry): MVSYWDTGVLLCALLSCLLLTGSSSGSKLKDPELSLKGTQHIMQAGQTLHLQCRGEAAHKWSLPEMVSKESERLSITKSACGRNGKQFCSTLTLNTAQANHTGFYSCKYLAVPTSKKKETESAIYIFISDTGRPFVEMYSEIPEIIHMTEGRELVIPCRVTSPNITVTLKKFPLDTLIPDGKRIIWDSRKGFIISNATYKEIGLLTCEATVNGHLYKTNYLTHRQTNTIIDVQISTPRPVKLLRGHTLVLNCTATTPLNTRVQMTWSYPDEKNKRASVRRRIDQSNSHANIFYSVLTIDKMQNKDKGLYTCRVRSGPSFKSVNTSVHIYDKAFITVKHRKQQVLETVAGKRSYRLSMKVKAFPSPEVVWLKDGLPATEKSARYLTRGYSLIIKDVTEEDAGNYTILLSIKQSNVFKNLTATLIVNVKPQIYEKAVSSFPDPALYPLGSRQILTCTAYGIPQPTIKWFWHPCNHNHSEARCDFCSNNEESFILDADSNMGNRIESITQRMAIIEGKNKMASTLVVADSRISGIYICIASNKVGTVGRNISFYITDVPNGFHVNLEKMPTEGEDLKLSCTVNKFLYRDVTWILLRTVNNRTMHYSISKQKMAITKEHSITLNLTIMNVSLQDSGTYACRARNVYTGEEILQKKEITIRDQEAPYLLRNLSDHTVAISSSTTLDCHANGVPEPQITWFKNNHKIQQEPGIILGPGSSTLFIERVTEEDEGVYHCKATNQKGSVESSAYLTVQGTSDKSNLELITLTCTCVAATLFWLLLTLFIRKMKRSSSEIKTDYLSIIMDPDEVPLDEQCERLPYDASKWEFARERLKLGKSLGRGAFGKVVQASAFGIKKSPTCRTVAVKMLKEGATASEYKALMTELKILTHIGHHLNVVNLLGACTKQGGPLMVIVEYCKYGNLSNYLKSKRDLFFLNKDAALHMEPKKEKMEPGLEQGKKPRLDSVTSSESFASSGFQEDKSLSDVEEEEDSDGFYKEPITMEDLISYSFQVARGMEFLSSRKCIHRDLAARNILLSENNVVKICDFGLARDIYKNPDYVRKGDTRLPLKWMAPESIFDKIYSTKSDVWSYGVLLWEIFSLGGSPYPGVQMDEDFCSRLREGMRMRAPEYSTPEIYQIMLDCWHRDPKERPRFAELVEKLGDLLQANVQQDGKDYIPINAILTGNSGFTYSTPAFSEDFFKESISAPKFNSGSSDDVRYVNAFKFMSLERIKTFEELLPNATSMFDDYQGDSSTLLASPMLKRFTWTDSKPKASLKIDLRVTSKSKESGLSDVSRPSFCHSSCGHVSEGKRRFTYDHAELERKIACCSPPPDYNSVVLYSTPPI

Angiopoietin-1 receptor = Angiopoietin-1 receptor (Homo sapiens, UniProt Q02763); test: Inhibition of TIE2 in human HCT116 cells by cellular phosphorylation assay; format: cell-based, HCT-116
Angiopoietin-1 receptor, sequence (Q02763 whole entry): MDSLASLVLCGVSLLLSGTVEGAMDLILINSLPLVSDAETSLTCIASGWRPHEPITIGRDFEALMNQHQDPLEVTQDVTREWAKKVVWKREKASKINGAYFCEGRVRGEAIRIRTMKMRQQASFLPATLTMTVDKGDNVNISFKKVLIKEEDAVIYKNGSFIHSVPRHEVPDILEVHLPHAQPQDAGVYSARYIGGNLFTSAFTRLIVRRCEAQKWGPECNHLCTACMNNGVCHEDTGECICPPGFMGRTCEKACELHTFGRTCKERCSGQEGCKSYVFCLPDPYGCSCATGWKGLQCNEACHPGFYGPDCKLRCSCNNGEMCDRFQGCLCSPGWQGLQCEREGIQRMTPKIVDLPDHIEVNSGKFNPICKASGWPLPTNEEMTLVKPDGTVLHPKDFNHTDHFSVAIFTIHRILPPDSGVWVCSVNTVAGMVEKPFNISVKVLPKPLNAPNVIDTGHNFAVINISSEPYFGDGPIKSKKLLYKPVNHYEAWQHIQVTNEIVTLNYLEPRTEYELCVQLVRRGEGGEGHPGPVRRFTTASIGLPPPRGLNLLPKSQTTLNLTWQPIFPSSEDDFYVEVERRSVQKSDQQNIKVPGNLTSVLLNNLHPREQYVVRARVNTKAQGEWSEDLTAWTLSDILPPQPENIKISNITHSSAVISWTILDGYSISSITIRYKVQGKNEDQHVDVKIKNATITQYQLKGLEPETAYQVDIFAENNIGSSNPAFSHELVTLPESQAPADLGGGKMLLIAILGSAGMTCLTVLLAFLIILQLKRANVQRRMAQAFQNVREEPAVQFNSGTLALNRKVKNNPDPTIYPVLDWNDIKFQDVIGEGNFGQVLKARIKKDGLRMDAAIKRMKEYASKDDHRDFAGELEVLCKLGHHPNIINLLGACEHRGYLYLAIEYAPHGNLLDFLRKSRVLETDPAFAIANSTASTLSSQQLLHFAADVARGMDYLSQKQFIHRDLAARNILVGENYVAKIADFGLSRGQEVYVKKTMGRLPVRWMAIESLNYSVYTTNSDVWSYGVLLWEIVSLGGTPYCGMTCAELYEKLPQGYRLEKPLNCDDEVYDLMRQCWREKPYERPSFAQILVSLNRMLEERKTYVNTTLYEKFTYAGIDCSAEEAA
In short: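 TIE2 autophosphorylation in cells expressing the receptor. Compound was applied, cells were stimulated, then lysed with phosphoprotein levels preserved. Phosphorylation was quantified by sandwich ELISA with a receptor-specific capture antibody and anti-phosphotyrosine antibody, relative to the stimulated high control.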

| residual activity [1] [%] | residual activity [2] [%] | residual activity [3] [%] | residual activity [4] [%] | residual activity [5] [%] | residual activity [6] [%] | residual activity [7] [%] | residual activity [8] [%] | residual activity [9] [%] | residual activity [10] [%] | residual activity [11] [%] | residual activity [12] [%] | residual activity [13] [%] | residual activity [14] [%] | residual activity [15] [%] | residual activity [16] [%] | residual activity [17] [%] | residual activity [18] [%] | residual activity [19] [%] | EC50 (Angiopoietin-1 receptor) [nM] | Compound |
| --- | --- | --- | --- | --- | --- | --- | --- | --- | --- | --- | --- | --- | --- | --- | --- | --- | --- | --- | --- | --- |
| 102 | 107 | 90 | 110 | 100 | 95 | 90 | 11 | 109 | 97 | 87 | 42 | 100 | 97 | 69 | 99 | 96 | 93 | 28 | 140 | COc1cc2c(Oc3ccc(-c4nc5ccccc5s4)cc3)ncnc2cc1OCCCN1CCCC1 |
| 103 | 111 | 97 | 91 | 104 | 91 | 121 | 16 | 74 | 98 | 90 | 13 | 118 | 109 | 68 | 100 | 91 | 100 | 35 | 540 | COc1cc2c(Oc3ccc(-c4nc5ccccc5s4)cc3)ncnc2cc1OCCCN1CCN(C)CC1 |
| 93 | 120 | 113 | 62 | 109 | 97 | 119 | 19 | 90 | 99 | 96 | 6 | 98 | 112 | 57 | 90 | 92 | 102 | 14 | 300 | COc1cc2c(Oc3ccc(-c4nc5ccccc5s4)cc3F)ncnc2cc1OCCCN1CCN(C)CC1 |
